ChEMBL document CHEMBL5335796, “Novel Psilocin Prodrugs with Altered Pharmacological Properties as Candidate Therapies for Treatment-Resistant Anxiety Disorders” (J Med Chem, 2024)
Calls of active or inactive are those of the source. No cut-off for these calls is given here.

Assays:
[1] = Drug metabolism in human liver S9 fraction assessed as psilocin formation at 2.5 uM after 120 mins by LC-MS analysis; assay type: ADME, subcellular; conditions: s9, 2 h
Summary of the method: (§1)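 2.5 μM compound in 50 mM potassium phosphate pH 7.4 with 3 mM MgCl2, 1 mM EDTA and an NADPH regenerating system. Incubated at 37 °C with human liver or intestinal S9 or microsomes (400 μg/mL protein) or 10% human AB serum. Acetonitrile quench, then LC-MS; psilocin concentration read at 120 min.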

[2] = Metabolic stability in human liver S9 fraction assessed as half life at 2.5 uM measured upto 120 mins in presence of NADPH by LC-MS analysis; assay type: ADME, subcellular; conditions: for t1/2: s9, 2 h, 2.5 µM
Summary of the method: (§2)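 2.5 μM compound at 37 °C in 50 mM potassium phosphate pH 7.4 with 3 mM MgCl2, 1 mM EDTA and an NADPH regenerating system. […] Sampled at 0–120 min in 20-min steps, acetonitrile quench, LC-MS of parent. T1/2 from one-phase exponential decay fit.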

[3] = Metabolic stability in human intestine S9 fraction assessed as half life at 2.5 uM measured upto 120 mins in presence of NADPH by LC-MS analysis; assay type: ADME, subcellular; conditions: s9, 2 h; summary of the method: as §2
[4] = Drug metabolism in human liver microsomes assessed as psilocin formation at 2.5 uM after 120 mins by LC-MS analysis; assay type: ADME, Microsome; conditions: 2 h; summary of the method: as §1
[5] = test system: Mus musculus; assay: Anxiolytic activity in non-stressed mouse assessed as reduction in marble-burying behavior by measuring decrease in number of buried marbles at 10 mg/kg, po measured after 1 day; assay type: functional, organism-based
[6] = Drug metabolism in po dosed C57BL/6 mouse assessed as psilocin formation measured upto 24 hrs by LC-MS analysis; assay type: ADME, organism-based; conditions: in vivo, dose 1-10 mg/kg
[7] = Drug metabolism in human intestine S9 fraction assessed as psilocin formation at 2.5 uM after 120 mins by LC-MS analysis; assay type: ADME, subcellular; conditions: s9, 2 h; summary of the method: as §1
[8] = Metabolic stability in human serum assessed as half life at 2.5 uM measured upto 120 mins in presence of NADPH by LC-MS analysis; assay type: ADME, cell-free; conditions: 2 h; summary of the method: as §2
[9] = Drug metabolism in human intestine microsomes assessed as psilocin formation at 2.5 uM after 120 mins by LC-MS analysis; assay type: ADME, Microsome; conditions: 2 h; summary of the method: as §1
[10] = test system: Mus musculus; assay: Psychedelic activity in mouse assessed as head-twitch response at 1 mg/kg, po measured after 15 to 30 mins; assay type: functional, organism-based; conditions: time 15-30 min
Summary of the method: (§3)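 C57BL/6 mice, singly housed for 2 days, with 30-min predose chamber acclimation. Single oral 1 mg/kg dose from 100 mM DMSO stock diluted in 0.9% saline; vehicle 1% DMSO in saline. Video-recorded after dosing; head twitches scored blind per 15-min interval (reference time course) or for the 15–30 min window. n = 2–4; one-way ANOVA.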

[11] = Drug metabolism in C57BL/6 mouse assessed as psilocin formation at 1 mg/kg, iv measured upto 24 hrs by LC-MS analysis; assay type: ADME, organism-based; conditions: in vivo
[12] = Drug metabolism in human serum assessed as psilocin formation at 2.5 uM after 120 mins by LC-MS analysis; assay type: ADME, cell-free; conditions: 2 h; summary of the method: as §1
[13] = Metabolic stability in human liver microsomes assessed as half life at 2.5 uM measured upto 120 mins in presence of NADPH by LC-MS analysis; assay type: ADME, Microsome; conditions: for t1/2: microsomes, 2 h, 2.5 µM; summary of the method: as §2
[14] = test system: Mus musculus; assay: Anxiolytic activity in non-stressed mouse assessed as reduction in marble-burying behavior by measuring decrease in number of buried marbles at 10 mg/kg, po measured upto 7 days; assay type: functional, organism-based; conditions: time <= 7.0 day
[15] = Drug metabolism in C57BL/6 mouse assessed as psilocin formation at 10 mg/kg, po measured after 8 hrs by LC-MS analysis; assay type: ADME, organism-based; conditions: in vivo
[16] = Metabolic stability in human intestine microsomes assessed as half life at 2.5 uM measured upto 120 mins in presence of NADPH by LC-MS analysis; assay type: ADME, Microsome; conditions: 2 h; summary of the method: as §2
[17] = Drug metabolism in C57BL/6 mouse assessed as psilocin formation at 10 mg/kg, po measured at 24 hrs by LC-MS analysis; assay type: ADME, organism-based; conditions: in vivo
[18] = Drug metabolism in C57BL/6 mouse assessed as psilocin Cmax at 10 mg/kg, po measured upto 24 hrs by LC-MS analysis; assay type: ADME, organism-based; parameters: time < 24 hrs, dose 10 mg/kg, route po; conditions: in vivo
[19] = test system: Mus musculus; assay: Anxiolytic activity in mouse assessed as reduction in MCSP induced marble-burying behavior by measuring decrease in number of buried marbles at 1 mg/kg, po measured upto 7 days; assay type: functional, organism-based; conditions: time <= 7.0 day
Summary of the method: (§4)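 Mixed-sex C57BL/6 mice, singly housed. Stress group: 7-day mild chronic stress paradigm with corticosterone 25 μg/mL in 1% ethanol drinking water plus daily 30-min restraint over the last 5 days; controls unstressed. Single oral dose in saline with 1% DMSO at 2.5 μL/g, given 24 h after stress. 10 marbles on 5 cm bedding; % buried over 20 min on days 1 and 7. Ordinary one-way ANOVA; n = 6–11.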

[20] = Drug metabolism in C57BL/6 mouse assessed as psilocin Cmax at 3 mg/kg, po measured upto 24 hrs by LC-MS analysis; assay type: ADME, organism-based; parameters: dose 3 mg/kg, time < 24 hrs, route po; conditions: in vivo
[21] = Drug metabolism in C57BL/6 mouse assessed as psilocin AUC(0 to last) at 10 mg/kg, po measured upto 24 hrs by LC-MS analysis; assay type: ADME, organism-based; parameters: dose 10 mg/kg, time < 24 hrs, route po; conditions: in vivo
[22] = Drug metabolism in C57BL/6 mouse assessed as psilocin AUC(0 to last) at 3 mg/kg, po measured upto 24 hrs by LC-MS analysis; assay type: ADME, organism-based; parameters: time < 24 hrs, dose 3 mg/kg, route po; conditions: in vivo
[23] = Anxiolytic activity in non-stressed mouse assessed as reduction in marble-burying behavior by measuring decrease in number of buried marbles at 1 mg/kg, po measured upto 7 days; assay type: toxicity, organism-based; conditions: in vivo, 168 h, time < 7 day; summary of the method: as §4
[24] = test system: Mus musculus; assay: Psychedelic activity in mouse assessed as head-twitch response at 1 mg/kg, po measured upto 90 mins; assay type: functional, organism-based; summary of the method: as §3

COc1ccc(C(=O)Oc2cccc3[nH]cc(CCN(C)C)c23)cc1
Drug metabolism [1]: 1.95 µM
t1/2 [2]: 21 min
t1/2 [3]: 132 min
Drug metabolism [4]: 2.718 µM
Activity [5]: Active
Drug metabolism [6]: Dose-Dependent Effect
Drug metabolism [7]: 0.114 µM
t1/2 [8]: 1 min
Drug metabolism [9]: 0.041 µM
Activity [10]: Active
Drug metabolism [11]: Metabolite_Detected
Drug metabolism [12]: 1.097 µM
t1/2 [13]: 17 min
Activity [14]: Active
Drug metabolism [15]: Metabolite_Notdetected
t1/2 [16]: 315 min

CN(C)CCc1c[nH]c2cccc(OC(=O)CC3CC3)c12
Drug metabolism [1]: 1.343 µM
t1/2 [2]: 3 min
t1/2 [3]: 104 min
Drug metabolism [4]: 1.89 µM
Activity [5]: Active
Drug metabolism [6]: Dose-Dependent Effect
Drug metabolism [7]: 1.384 µM
t1/2 [8]: 1 min
Drug metabolism [9]: 0.927 µM
Activity [10]: Active
Drug metabolism [11]: Metabolite_Detected
Drug metabolism [12]: 0.778 µM
t1/2 [13]: 1 min
Drug metabolism [15]: Metabolite_Notdetected
t1/2 [16]: 62 min

CN(C)CCc1c[nH]c2cccc(OC(=O)OCc3ccccc3)c12
Drug metabolism [1]: 0.084 µM
t1/2 [3]: 529 min
Drug metabolism [4]: 0.114 µM
Drug metabolism [17]: Metabolite_Detected
Drug metabolism [6]: Dose-Dependent Effect
Drug metabolism [7]: 0.044 µM
Drug metabolism [9]: 0.038 µM
Drug metabolism [11]: Metabolite_Detected
Drug metabolism [12]: 0 µM
t1/2 [13]: 113 min
t1/2 [16]: 211 min

CCCCC(=O)OCOc1cccc2[nH]cc(CCN(C)C)c12
Drug metabolism [1]: 0.07 µM
t1/2 [2]: 5 min
t1/2 [3]: 39 min
Drug metabolism [4]: 0.132 µM
Drug metabolism [6]: Dose-Dependent Effect
Drug metabolism [7]: 0.055 µM
t1/2 [8]: 3 min
Drug metabolism [9]: 0.081 µM
Drug metabolism [11]: Metabolite_Detected
Drug metabolism [12]: 0 µM
t1/2 [13]: 4 min
Drug metabolism [15]: Metabolite_Notdetected
t1/2 [16]: 112 min

CN(C)CCc1c[nH]c2cccc(OC(=O)OCC3CC3)c12
Drug metabolism [1]: 1.177 µM
t1/2 [2]: 9 min
t1/2 [3]: 327 min
Drug metabolism [4]: 1.929 µM
Drug metabolism [17]: Metabolite_Detected
Drug metabolism [6]: Dose-Dependent Effect
Drug metabolism [7]: 0.224 µM
t1/2 [8]: 3 min
Drug metabolism [9]: 0.157 µM
Activity [10]: inactive
Drug metabolism [11]: Metabolite_Detected
Drug metabolism [12]: 0.361 µM
t1/2 [13]: 4 min
t1/2 [16]: 271 min

CN(C)CCc1c[nH]c2cccc(OC(=O)c3c(F)c(F)c(F)c(F)c3F)c12
Drug metabolism [1]: 1.244 µM
t1/2 [2]: 1 min
t1/2 [3]: 56 min
Drug metabolism [4]: 2.554 µM
Drug metabolism [6]: Dose-Dependent Effect
Drug metabolism [7]: 0.533 µM
t1/2 [8]: 0.7 min
Drug metabolism [9]: 0.786 µM
Activity [10]: Active
Drug metabolism [12]: 0.45 µM
t1/2 [13]: 1 min
Drug metabolism [15]: Metabolite_Notdetected
t1/2 [16]: 32 min

CCCC(=O)OCOc1cccc2[nH]cc(CCN(C)C)c12
Drug metabolism [1]: 0.012 µM
t1/2 [2]: 4 min
t1/2 [3]: 241 min
Drug metabolism [4]: 0.073 µM
Drug metabolism [6]: Dose-Dependent Effect
Drug metabolism [7]: 0.018 µM
t1/2 [8]: 2 min
Drug metabolism [9]: 0.043 µM
Activity [10]: inactive
Drug metabolism [12]: 0 µM
t1/2 [13]: 3 min
Drug metabolism [15]: Metabolite_Notdetected
t1/2 [16]: 74 min

CN(C)CCc1c[nH]c2cccc(OC(=O)SCc3ccccc3)c12
Drug metabolism [1]: 1.233 µM
half-life at 2.5 µM ([2]; liver S9 fraction): 5 min
t1/2 [3]: 50 min
Drug metabolism [4]: 2.105 µM
Activity [5]: Active
Drug metabolism [6]: Dose-Dependent Effect
Drug metabolism [7]: 0 µM
t1/2 [8]: 14 min
Drug metabolism [9]: 0.156 µM
Activity [10]: Active
Drug metabolism [11]: Metabolite_Detected
Drug metabolism [12]: 0.385 µM
half-life at 2.5 µM ([13]; liver microsomes): 6 min
Activity [14]: Active
Drug metabolism [15]: Metabolite_Notdetected
t1/2 [16]: 71 min

CN(C)CCc1c[nH]c2cccc(OP(=O)(O)O)c12 [PSILOCYBIN]
Drug metabolism [1]: 0 µM
Cmax [18]: 243 ng/mL
Activity [19]: Active
Drug metabolism [4]: 0 µM
Cmax [20]: 52.9 ng/mL
Drug metabolism [6]: Dose-Dependent Effect
Drug metabolism [7]: 0.621 µM
Drug metabolism [9]: 0.172 µM
AUClast [21]: 397.3 ng·h/mL
Drug metabolism [12]: 0 µM
AUClast [22]: 84.4 ng·h/mL
Activity [23]: Non-Toxic
Activity [24]: Active
Drug metabolism [15]: Metabolite_Notdetected
t1/2 [16]: 195 min
